# Shown are actives, neighbours in structure and some others; about 0.72% of the full set was active somewhere.
# hIAP block: human IAP inhibitors, primary screen, biochemical, luminescence, uHTS; 0.12% of 330,000 active; purified IAP, CDP-Star luminescence, 30 min; inhibition, % at 10 µM;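 active means inhibition reaching a set limit with compound at 10 µM in the primary screen, cut at about 35% in these data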;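 further: plate controls were DMSO wells with enzyme for no effect and no-enzyme buffer wells for full effect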
# Target sequence (P09923 whole entry, looked up): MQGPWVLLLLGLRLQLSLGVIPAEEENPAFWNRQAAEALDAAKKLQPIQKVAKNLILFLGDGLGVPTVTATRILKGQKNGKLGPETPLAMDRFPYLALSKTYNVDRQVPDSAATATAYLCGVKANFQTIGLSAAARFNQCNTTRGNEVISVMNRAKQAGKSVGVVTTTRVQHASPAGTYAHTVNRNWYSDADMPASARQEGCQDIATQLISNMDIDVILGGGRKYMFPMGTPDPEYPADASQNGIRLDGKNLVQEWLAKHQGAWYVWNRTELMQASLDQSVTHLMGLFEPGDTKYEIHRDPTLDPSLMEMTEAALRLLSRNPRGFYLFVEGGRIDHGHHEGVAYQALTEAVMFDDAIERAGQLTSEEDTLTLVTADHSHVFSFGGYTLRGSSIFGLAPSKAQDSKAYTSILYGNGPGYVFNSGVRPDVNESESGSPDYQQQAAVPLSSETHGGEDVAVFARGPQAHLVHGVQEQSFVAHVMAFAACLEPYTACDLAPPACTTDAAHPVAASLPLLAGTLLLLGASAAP
# bIAP activator: bovine intestinal alkaline phosphatase activators, primary screen, biochemical, bovine IAP, CDP-star luminescence | purified bovine IAP, 30 min; active compounds read high; fold of DMSO-control signal, blank-subtracted | activation factor at 20 µM | 0.17% of 200,000 active;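 active means activation factor of 2 or more at 20 µM, a signal rise over negative controls twice the positive control's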
# bIAP inhibitor: bovine intestinal alkaline phosphatase inhibitors, primary screen, selectivity assay for TNAP inhibitor project, biochemical, bovine IAP, CDP-star luminescence | purified bovine IAP, 30 min | inhibition, % at 20 µM | 190,000 tested, under 10 active | AID 1019, 2008;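 active means over 50% inhibition of intestinal alkaline phosphatase at 20 µM in the single-dose screen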
#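 test system = bovine IAP enzyme | medium = DEA buffer 100 mM, pH 9.8, with MgCl2 1.0 mM, ZnCl2 0.02 mM | detection = luminescence | dosing = single compound dose of 20 µM, 2% DMSO final | incubation = 30 min reaction at room temperature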
# hIAP activ: human IAP activators, primary screen, biochemical, luminescence, uHTS. Intestinal-type alkaline phosphatase (Homo sapiens), P09923. purified human IAP, CDP-Star luminescence, 30 min; active compounds read high; 1 = vehicle-only enzyme, 0 = enzyme-free background. activation factor at 10 µM. 0.16% of 330,000 active;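 active means activation factor of the enzyme at least 2-fold when tested at 20 µM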
# mIAP act: activators of mouse IAP, primary screen, biochemical, luminescence, uHTS. muIAP, CDP-Star luminescence, 30 min; active compounds read high; 1 = vehicle-only enzyme signal, 0 = enzyme-free wells. activation factor at 10 µM. 0.24% of 330,000 active. AID 2805, 2010;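 active means activation factor of at least 2 at 20 µM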
#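 Assay system: mouse IAP enzyme; reagent: chemiluminescent substrate CDP-Star; dosing: test compounds delivered from DMSO solution; schedule: 30 min at room temperature; measured by: luminescence from enzymatic CDP-Star hydrolysis; controls: DMSO-only wells and no-enzyme negative control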
# mIAP inh: inhibitors of mouse IAP, primary screen, biochemical, luminescence, uHTS | intestinal alkaline phosphatase [Mus musculus] | AID 2806, 2010 | 0.2% of 330,000 active | purified mouse IAP, CDP-Star luminescence, 30 min | inhibition, % at 10 µM;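 active means inhibition of at least 40% at 10 µM in the primary screen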;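 further: plate controls were DMSO with enzyme for no effect and no enzyme wells for full effect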
# hIAP act conf: human IAP activators, confirmation, biochemical, luminescence, single concentration, uHTS hits; shares compounds with hIAP activ; purified IAP, CDP-Star luminescence, 30 min; active compounds read low; activation (%Activity, negative = activation), % at 8.3 µM; 10% of 880 active;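 active means at least twofold enzyme activation in any of six single-dose repeats, which the averaged readout prints as negative percent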
# mIAP inh confirm: inhibitors of mouse IAP, confirmation, biochemical, luminescence, single concentration. shares compounds with mIAP inh. purified mouse IAP, CDP-Star luminescence, 30 min. inhibition, % at 10 µM. 4.7% of 11,000 active. AID 434971, 2010;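 active means inhibition of at least 40% at 10 µM in either of the two replicates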;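 further: plate controls were DMSO wells with enzyme for no effect and buffer wells lacking enzyme for full effect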
# * marks the source's active call; other numbers are inactive results; x = no result given.
SMILES,hIAP block,bIAP activator,bIAP inhibitor,hIAP activ,mIAP act,mIAP inh,mIAP inh confirm,others
O=C1NC(=O)N(Cc2ccccc2)C(=O)/C1=C\c1ccco1,8.8,1.1,-13.7,0.912,0.929,7.1,x,
COc1ccc(C(c2ccc(OC)cc2)C(Cl)(Cl)Cl)cc1,7.0,x,x,0.93,1.06,-5.9,x,
CN1C(=O)NC(=O)/C(=C\c2ccc([N+](=O)[O-])o2)C1=O,10.9,1,2.3,0.891,0.56,44.0*,56.1*,
O=C1NC(=O)N(c2ccccc2)C(=O)/C1=C\c1ccc([N+](=O)[O-])o1,-16.1,x,x,1.16,0.532,46.8*,59.1*,
CCN1C(=O)C(=Cc2ccc(C)s2)C(=O)N(CC)C1=S,9.2,0.9,13.4,0.908,0.887,11.3,x,
Nc1ncc([N+](=O)[O-])s1,-17.2,x,x,1.17,0.571,42.9*,x,
NS(=O)(=O)c1ccc(-c2ccc(C=C3C(=O)NC(=O)NC3=O)o2)cc1,7.3,x,x,0.927,0.355,64.5*,x,
O=C(Nc1cccc(Cl)c1)OC1CN2CCC1CC2 (stereo not drawn),6.8,x,x,0.932,4.42*,-341.8,x,
Cc1ccc(CN2C3CCCC2CC(NC(=S)NCc2ccccc2)C3)cc1 (stereo not drawn),-99.5,4.2*,-320.5,2,4.53*,-352.8,-187.7,
CN1C(=O)NC(=O)/C(=C/c2ccc([N+](=O)[O-])o2)C1=O,11.7,x,x,0.883,0.581,41.9*,41.5*,
CCC(CO)(C(=O)OC1C[N+]2(C)CCC1CC2)c1ccccc1 (stereo not drawn),5.9,1,3.3,0.941,0.892,10.8,x,
COC(=O)Cn1cc(/C=C2\C(=O)NC(=O)N(c3ccccc3)C2=O)c2ccccc21,36.8*,x,x,0.632,0.984,1.6,x,hIAP act conf=33.9
O=C1NC(=S)NC(=O)C1=Cc1ccc(Br)s1,-5.6,x,x,1.06,0.398,60.2*,75.8*,
NS(=O)(=O)c1ccc(-c2ccc(C=C3C(=O)NC(=S)NC3=O)o2)cc1,7.3,x,x,0.927,0.219,78.1*,72.1*,
N#CC(C#N)=Cc1ccc(O)c(O)c1,32.6,x,x,0.674,0.541,45.9*,65.9*,
COC(=O)C1=C(c2ccc(Cl)c(C(F)(F)F)c2)C[C@@H]2CC[C@H]1N2C(=O)N1CCC(O)(c2ccc(Cl)cc2)CC1,7.1,x,x,0.929,0.951,4.9,x,
COCCCN=Cc1c(O)[nH]c(=S)[nH]c1=O,5.0,0.8,16.6,0.95,0.921,7.9,x,
COc1ccccc1N1C(=O)NC(=O)C2(Cc3cc(C)ccc3N(C)C2)C1=O (stereo not drawn),8.0,1.1,-9.9,0.92,0.995,0.5,x,
O=C1NC(=O)N(Cc2ccc(F)cc2)C(=O)/C1=C\C=C\c1ccco1,1.4,x,x,0.986,0.411,58.9*,61.2*,
COC(=O)[C@]12OC[C@]34C([C@@H](O)[C@@H]1O)[C@]1(C)CC(=O)C(O)=C(C)[C@@H]1C[C@H]3OC(=O)[C@H](O)[C@@H]24 (stereo partly drawn),-0.4,x,x,1,0.984,1.6,x,
COC(=O)C1=C(c2ccc(F)cc2OCc2ccccc2)C[C@@H]2CC[C@H]1N2C(=O)NCc1ccccc1OC,-3.7,x,x,1.04,1.23,-23.1,x,
CNS(=O)(=O)c1ccc(-c2ccc(C=C3C(=O)NC(=O)NC3=O)o2)cc1,9.3,x,x,0.907,0.809,19.1,x,
CN1C(=O)C(=Cc2ccc(N3CCCCCC3)o2)C(=O)N(C)C1=S,0.8,0.7,27.3,0.992,0.569,43.1*,x,

# High-throughput results: PubChem, Sanford-Burnham Center for Chemical Genomics
